Data: ChEMBL document CHEMBL4004837, “Synthesis and Characterization of Urofuranoic Acids: In Vivo Metabolism of 2-(2-Carboxyethyl)-4-methyl-5-propylfuran-3-carboxylic Acid (CMPF) and Effects on in Vitro Insulin Secretion” (J Med Chem, 2017)

Tests used:
Plasma [1] = experiment: (§1) Drug metabolism in CD1 mouse plasma assessed as glycerol conjugate formation at 6 mg/kg, ip dosed once daily for 3 days followed by dosing of 1:1 mixtures of 2-(2-Carboxyethyl)-4-methyl-5-propyl-(3-13C-furan)-3-13Ccarboxylateand test compound on day 4 and 5 measured 1 hr post dose on day 5 by HPLC-MS analysis; assay type: ADME, organism-based; details: in vivo
In short: (§2)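 CMPF given 6 mg/kg i.p. once daily for three days. On days four and five, 1:1 mixtures of stable-isotope-labelled and unlabelled CMPF were dosed. Mice were killed 1 h after the day-five dose. Plasma, adipose, muscle and liver were collected and analysed by HPLC-MS (MS/MS for product ions). Metabolites were identified by their distinctive isotope patterns from the labelled/unlabelled mixture.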

[2] = as §1, with “muscle” for “plasma”, “oxidative metabolites” for “glycerol conjugate”; assay type: ADME, organism-based, Muscle tissue; details: in vivo; in short: as §2
[3] = Drug metabolism in CD1 mouse muscle assessed as loss of C2 carboxyl during fragmentation at 6 mg/kg, ip dosed once daily for 3 days followed by dosing of 1:1 mixtures of 2-(2-Carboxyethyl)-4-methyl-5-propyl-(3-13C-furan)-3-13Ccarboxylate and test compound on day 4 and 5 measured 1 hr post dose on day 5 by HPLC-MS analysis; assay type: ADME, organism-based, Muscle tissue; details: in vivo
In short: (§3)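 Mice received CMPF 6 mg/kg intraperitoneally for three days, then 1:1 labeled/unlabeled CMPF mixtures on days four and five. On day five they were euthanized 1 h post-dose, and plasma, adipose, muscle and liver were collected. Samples were analysed by HPLC-MS, with MS/MS of product ions. Metabolites were identified by the distinctive isotope patterns from the 1:1 label mixture.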

Plasma [4] = experiment: Plasma concentration in human; assay type: ADME, cell-free
CYP2D6 = CYP2D6 (Homo sapiens, UniProt P10635); experiment: Inhibition of human microsomal CYP2D6 at 10 uM after 3 mins by single quad LC/MS analysis; assay type: ADME; details: microsomes
Sequence of CYP2D6 (P10635 whole entry): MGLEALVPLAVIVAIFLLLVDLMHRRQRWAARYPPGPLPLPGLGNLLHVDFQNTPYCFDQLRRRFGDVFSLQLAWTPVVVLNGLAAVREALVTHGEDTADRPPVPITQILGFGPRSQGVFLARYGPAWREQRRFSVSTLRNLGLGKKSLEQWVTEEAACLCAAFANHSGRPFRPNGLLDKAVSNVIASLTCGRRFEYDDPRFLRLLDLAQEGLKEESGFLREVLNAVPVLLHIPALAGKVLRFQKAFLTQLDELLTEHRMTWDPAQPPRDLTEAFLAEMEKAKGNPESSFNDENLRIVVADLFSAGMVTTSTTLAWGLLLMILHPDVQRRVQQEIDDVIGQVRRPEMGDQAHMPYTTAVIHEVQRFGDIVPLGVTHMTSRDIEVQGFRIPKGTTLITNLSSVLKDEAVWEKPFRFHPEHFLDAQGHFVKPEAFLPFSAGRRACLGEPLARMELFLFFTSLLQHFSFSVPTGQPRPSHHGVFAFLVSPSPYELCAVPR

Plasma [5] = experiment: (§4) Drug metabolism in CD1 mouse plasma assessed as oxidative metabolites formation at 6 mg/kg, ip dosed once daily for 3 days followed by dosing of 1:1 mixtures of 2-(2-Carboxyethyl)-4-methyl-5-(1-propyl-1-13C)furan-3-carboxylic Acid and test compound on day 4 and 5 measured 1 hr post dose on day 5 by HPLC-MS analysis; assay type: ADME, organism-based; details: in vivo; in short: as §2
[6] = Initial plasma concentration in mouse at 3 mg/kg, iv; assay type: ADME, organism-based
In short: (§5)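 Mouse pharmacokinetics after single intravenous CMPF dosing at 1 or 3 mg/kg. Plasma exposure was followed over time to derive AUC, C0, terminal half-life, clearance and volume of distribution.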

[7] = Effect on insulin content in glucose-stimulated mouse pancreatic islet at 200 uM incubated for 24 hrs followed by glucose stimulation for 20 mins by HTRF assay; assay type: ADME, cell-based
In short: (§6)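 Mouse islets treated with compounds at 200 µM. Insulin secretion was then measured under low- and high-glucose GSIS conditions and under KCl stimulation, and intracellular insulin content was measured. Mean of n = 4-5 experiments with SEM.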

[8] = as §4, with “muscle” for “plasma”, “2-(2-(Carboxy-13C)ethyl)-4-methyl-5-propylfuran-3-carboxylic-2-13C” for “2-(2-Carboxyethyl)-4-methyl-5-(1-propyl-1-13C)furan-3-carboxylic”; assay type: ADME, organism-based, Muscle tissue; details: in vivo; in short: as §3
Liver [9] = experiment: as §4, with “liver” for “plasma”, “2-(2-(Carboxy-13C)ethyl)-4-methyl-5-propylfuran-3-carboxylic-2-13C” for “2-(2-Carboxyethyl)-4-methyl-5-(1-propyl-1-13C)furan-3-carboxylic”; assay type: ADME, organism-based; details: in vivo; in short: as §3
[10] = Suppression of KCl-stimulated insulin secretion in mouse pancreatic islet at 200 uM incubated for 24 hrs followed by KCl stimulation for 20 mins by HTRF assay; assay type: ADME, cell-based; in short: as §6
[11] = Clearance in mouse at 3 mg/kg, iv; assay type: ADME, organism-based; details: in vivo
[12] = as §1, with “muscle” for “plasma”, “diacylglycerol” for “glycerol”; assay type: ADME, organism-based, Muscle tissue; details: in vivo; in short: as §3
[13] = as §1, with “muscle” for “plasma”, “monoacylglycerol” for “glycerol”; assay type: ADME, organism-based, Muscle tissue; details: in vivo; in short: as §3
CYP2C9 = CYP2C9 (Homo sapiens, UniProt P11712); experiment: Inhibition of human microsomal CYP2C9 at 10 uM after 10 mins by single quad LC/MS analysis; assay type: ADME; details: microsomes
Sequence of CYP2C9 (P11712 whole entry): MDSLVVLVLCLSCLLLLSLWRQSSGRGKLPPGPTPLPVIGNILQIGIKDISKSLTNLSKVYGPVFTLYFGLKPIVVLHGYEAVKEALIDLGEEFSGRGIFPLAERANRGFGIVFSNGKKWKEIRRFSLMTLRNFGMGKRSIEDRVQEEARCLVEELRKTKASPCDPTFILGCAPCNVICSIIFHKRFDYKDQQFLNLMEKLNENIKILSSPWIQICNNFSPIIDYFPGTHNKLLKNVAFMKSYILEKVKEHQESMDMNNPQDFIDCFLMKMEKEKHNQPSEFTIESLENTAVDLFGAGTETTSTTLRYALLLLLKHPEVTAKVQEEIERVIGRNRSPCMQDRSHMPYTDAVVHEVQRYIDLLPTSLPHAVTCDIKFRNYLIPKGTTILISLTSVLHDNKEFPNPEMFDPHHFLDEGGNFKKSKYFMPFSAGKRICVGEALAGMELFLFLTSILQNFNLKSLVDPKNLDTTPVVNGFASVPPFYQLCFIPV

Plasma [14] = experiment: as §1, with “monoacylglycerol” for “glycerol”; assay type: ADME, organism-based; details: in vivo; in short: as §2
[15] = Initial plasma concentration in mouse at 6 mg/kg, iv; assay type: ADME, organism-based
Plasma [16] = experiment: Drug metabolism in CD1 mouse plasma assessed as glucuronide conjugate formation at 6 mg/kg, ip dosed once daily for 3 days followed by dosing of 1:1 mixtures of 2-(2-Carboxyethyl)-4-methyl-5-propyl-(3-13C-furan)-3-13Ccarboxylate and test compound on day 4 and 5 measured 1 hr post dose on day 5 by HPLC-MS analysis; assay type: ADME, organism-based; details: in vivo; in short: as §2
Plasma [17] = experiment: as §1, with “diacylglycerol” for “glycerol”; assay type: ADME, organism-based; details: in vivo; in short: as §2
Plasma [18] = experiment: as §4, with “2-(2-Carboxyethyl)-4-methyl-5-propyl-(3-13C-furan)-3-13Ccarboxylateand” for “2-(2-Carboxyethyl)-4-methyl-5-(1-propyl-1-13C)furan-3-carboxylic Acid and”; assay type: ADME, organism-based; details: in vivo; in short: as §2
Plasma [19] = experiment: (§7) Drug metabolism in CD1 mouse plasma assessed as diacylglycerol conjugate formation at 6 mg/kg, ip dosed once daily for 3 days followed by dosing of 1:1 mixtures of 2-(2-(Carboxy-13C)ethyl)-4-methyl-5-propylfuran-3-carboxylic-2-13C Acid and test compound on day 4 and 5 measured 1 hr post dose on day 5 by HPLC-MS analysis; assay type: ADME, organism-based; details: in vivo; in short: as §2
Liver [20] = experiment: as §1, with “liver” for “plasma”, “monoacylglycerol” for “glycerol”; assay type: ADME, organism-based; details: in vivo; in short: as §3
[21] = Initial plasma concentration in mouse at 1 mg/kg, iv; assay type: ADME, organism-based; in short: as §5
[22] = (§8) Drug metabolism in CD1 mouse muscle assessed as glycerol conjugate formation at 6 mg/kg, ip dosed once daily for 3 days followed by dosing of 1:1 mixtures of 2-(2-Carboxyethyl)-4-methyl-5-(1-propyl-1-13C)furan-3-carboxylic Acid and test compound on day 4 and 5 measured 1 hr post dose on day 5 by HPLC-MS analysis; assay type: ADME, organism-based, Muscle tissue; details: in vivo; in short: as §3
Liver [23] = experiment: as §8, with “liver” for “muscle”; assay type: ADME, organism-based; details: in vivo; in short: as §3
Liver [24] = experiment: as §7, with “liver” for “plasma”; assay type: ADME, organism-based; details: in vivo; in short: as §3
Liver [25] = experiment: as §1, with “liver” for “plasma”; assay type: ADME, organism-based; details: in vivo; in short: as §3
[26] = as §7, with “adipose” for “plasma”, “monoacylglycerol” for “diacylglycerol”; assay type: ADME, organism-based, Adipose tissue; details: in vivo; in short: as §3
[27] = Half life in mouse at 3 mg/kg, iv; assay type: ADME, organism-based; details: in vivo; in short: as §5
[28] = AUC in mouse at 1 mg/kg, iv; assay type: ADME, organism-based; details: in vivo
Plasma [29] = experiment: as §4, with “monoacylglycerol conjugate” for “oxidative metabolites”; assay type: ADME, organism-based; details: in vivo; in short: as §2

## CCCc1oc(CCC(=O)O)c(C(=O)O)c1C
Plasma [1]
  Drug metabolism: Metabolite_Notdetected
[2]
  Drug metabolism: Metabolite_Notdetected
[3]
  Drug metabolism: Metabolite_Detected
Plasma [4]
  concentration: 20 to 40 µM
CYP2D6
  inhibition at 0.05 h, 10 µM: 0%
Plasma [5]
  Drug metabolism: Metabolite_Notdetected
[6]
  C0: 130 µM
[7]
  Activity: Non-Toxic
[8]
  Drug metabolism: Metabolite_Notdetected
Liver [9]
  Drug metabolism: Metabolite_Notdetected
[10]
  Activity: Toxic
[11]
  clearance: 0.85 mL/min/kg
[12]
  Drug metabolism: Metabolite_Notdetected
[13]
  Drug metabolism: Metabolite_Notdetected
CYP2C9
  inhibition at 10 min, 10 µM: 0%
Plasma [14]
  Drug metabolism: Metabolite_Notdetected
[15]
  C0: 200 to 250 µM
Plasma [16]
  Drug metabolism: Metabolite_Detected
Plasma [17]
  Drug metabolism: Metabolite_Notdetected
Plasma [18]
  Drug metabolism: Metabolite_Notdetected
Plasma [19]
  Drug metabolism: Metabolite_Notdetected
Liver [20]
  Drug metabolism: Metabolite_Notdetected
[21]
  C0: 53.3 µM
[22]
  Drug metabolism: Metabolite_Notdetected
Liver [23]
  Drug metabolism: Metabolite_Notdetected
Liver [24]
  Drug metabolism: Metabolite_Notdetected
Liver [25]
  Drug metabolism: Metabolite_Notdetected
[26]
  Drug metabolism: Metabolite_Notdetected
[27]
  half-life: 3.27 h
[28]
  AUC: 89.3 µM·h
Plasma [29]
  Drug metabolism: Metabolite_Notdetected
